Data reported in ChEMBL document CHEMBL1255501, “Heteroresistance of Cryptococcus gattii to fluconazole” (2010).
The source made the active and inactive calls.

Key:
Assay type in all cases: functional, organism-based
Conditions in all cases: Cryptococcus bacillisporus
[1] = system: Cryptococcus gattii species complex; experiment: Antimicrobial activity against fluconazole-resistant Cryptococcus gattii serotype B isolate B3939 at 64 ug/ml
Method in brief: (§1)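 Strains were grown overnight in YPD broth at 30°C, washed, serially diluted in sterile saline and spotted at 3 μl onto YPD agar alone or YPD agar containing a xenobiotic: rhizoxin 0.5 μg/ml, gliotoxin 3.2 μg/ml or trichostatin A 64 μg/ml. Growth was compared by spot test.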

[2] = system: Cryptococcus gattii species complex; experiment: Antimicrobial activity against fluconazole-resistant Cryptococcus gattii serotype C isolate NIH257 at 64 ug/ml
[3] = system: Cryptococcus deuterogattii; experiment: Antimicrobial activity against fluconazole-resistant Cryptococcus gattii serotype B isolate NIH444 at 64 ug/ml; method in brief: as §1
[4] = system: Cryptococcus gattii species complex; experiment: Antimicrobial activity against fluconazole-resistant Cryptococcus gattii serotype B isolate NIH184 at 64 ug/ml; method in brief: as §1
[5] = system: Cryptococcus gattii species complex; experiment: Antimicrobial activity against fluconazole-resistant Cryptococcus gattii serotype C isolate NIH34 at 64 ug/ml
[6] = system: Cryptococcus gattii species complex; experiment: Antimicrobial activity against fluconazole-resistant Cryptococcus gattii serotype B isolate NIH200 at 64 ug/ml; method in brief: as §1
[7] = system: Cryptococcus gattii species complex; experiment: Antimicrobial activity against fluconazole-resistant Cryptococcus gattii serotype C isolate H00581-1941 at 64 ug/ml
[8] = system: Cryptococcus gattii species complex; experiment: Antimicrobial activity against fluconazole-resistant Cryptococcus gattii serotype B isolate B4506 at 64 ug/ml; method in brief: as §1
[9] = system: Cryptococcus gattii species complex; experiment: Antimicrobial activity against fluconazole-resistant Cryptococcus gattii serotype B isolate NIH771 at 64 ug/ml
[10] = system: Cryptococcus gattii species complex; experiment: Antimicrobial activity against fluconazole-resistant Cryptococcus gattii serotype B isolate RB3 at 64 ug/ml
[11] = system: Cryptococcus gattii species complex; experiment: Antimicrobial activity against fluconazole-resistant Cryptococcus gattii serotype B isolate NIH198 at 64 ug/ml; method in brief: as §1
[12] = system: Cryptococcus gattii species complex; experiment: Antimicrobial activity against fluconazole-resistant Cryptococcus gattii serotype B isolate B5788 at 64 ug/ml; method in brief: as §1
[13] = system: Cryptococcus gattii species complex; experiment: Antimicrobial activity against fluconazole-resistant Cryptococcus gattii serotype B isolate NIH754 at 64 ug/ml; method in brief: as §1
[14] = system: Cryptococcus gattii species complex; experiment: Antimicrobial activity against fluconazole-resistant Cryptococcus gattii serotype B isolate NIH409 at 64 ug/ml; method in brief: as §1
[15] = system: Cryptococcus gattii species complex; experiment: Antimicrobial activity against fluconazole-resistant Cryptococcus gattii serotype B isolate B5763 at 64 ug/ml; method in brief: as §1
[16] = system: Cryptococcus gattii species complex; experiment: Antimicrobial activity against fluconazole-resistant Cryptococcus gattii serotype B isolate NIH535 at 64 ug/ml; method in brief: as §1
[17] = system: Cryptococcus gattii species complex; experiment: Antimicrobial activity against fluconazole-resistant Cryptococcus gattii serotype C isolate H0058-1-818 at 64 ug/ml
[18] = system: Cryptococcus gattii species complex; experiment: Antimicrobial activity against fluconazole-resistant Cryptococcus gattii serotype B isolate NIH189 at 64 ug/ml; method in brief: as §1
[19] = system: Cryptococcus gattii species complex; experiment: Antimicrobial activity against fluconazole-resistant Cryptococcus gattii serotype B isolate NIH412 at 64 ug/ml; method in brief: as §1
[20] = system: Cryptococcus gattii species complex; experiment: Antimicrobial activity against fluconazole-resistant Cryptococcus gattii serotype B isolate NIH771 at 3.2 ug/ml
[21] = system: Cryptococcus gattii species complex; experiment: Antimicrobial activity against fluconazole-resistant Cryptococcus gattii serotype B isolate NIH200 at 3.2 ug/ml; method in brief: as §1
[22] = system: Cryptococcus gattii species complex; experiment: Antimicrobial activity against fluconazole-resistant Cryptococcus gattii serotype B isolate NIH409 at 3.2 ug/ml; method in brief: as §1
[23] = system: Cryptococcus gattii species complex; experiment: Antimicrobial activity against fluconazole-resistant Cryptococcus gattii serotype C isolate NIH257 at 3.2 ug/ml
[24] = system: Cryptococcus gattii species complex; experiment: Antimicrobial activity against fluconazole-resistant Cryptococcus gattii serotype B isolate NIH535 at 3.2 ug/ml; method in brief: as §1
[25] = system: Cryptococcus gattii species complex; experiment: Antimicrobial activity against fluconazole-resistant Cryptococcus gattii serotype C isolate H0058-1-818 at 3.2 ug/ml
[26] = system: Cryptococcus gattii species complex; experiment: Antimicrobial activity against fluconazole-resistant Cryptococcus gattii serotype C isolate H00581-1941 at 3.2 ug/ml
[27] = system: Cryptococcus gattii species complex; experiment: Antimicrobial activity against fluconazole-resistant Cryptococcus gattii serotype B isolate B5788 at 3.2 ug/ml; method in brief: as §1
[28] = system: Cryptococcus gattii species complex; experiment: Antimicrobial activity against fluconazole-resistant Cryptococcus gattii serotype B isolate B5763 at 3.2 ug/ml; method in brief: as §1
[29] = system: Cryptococcus gattii species complex; experiment: Antimicrobial activity against fluconazole-resistant Cryptococcus gattii serotype B isolate B4506 at 3.2 ug/ml; method in brief: as §1
[30] = system: Cryptococcus deuterogattii; experiment: Antimicrobial activity against fluconazole-resistant Cryptococcus gattii serotype B isolate NIH444 at 3.2 ug/ml; method in brief: as §1
[31] = system: Cryptococcus gattii species complex; experiment: Antimicrobial activity against fluconazole-resistant Cryptococcus gattii serotype B isolate NIH189 at 3.2 ug/ml; method in brief: as §1
[32] = system: Cryptococcus gattii species complex; experiment: Antimicrobial activity against fluconazole-resistant Cryptococcus gattii serotype B isolate NIH754 at 3.2 ug/ml; method in brief: as §1
[33] = system: Cryptococcus gattii species complex; experiment: Antimicrobial activity against fluconazole-resistant Cryptococcus gattii serotype B isolate B3939 at 3.2 ug/ml; method in brief: as §1
[34] = system: Cryptococcus gattii species complex; experiment: Antimicrobial activity against fluconazole-resistant Cryptococcus gattii serotype B isolate NIH184 at 3.2 ug/ml; method in brief: as §1
[35] = system: Cryptococcus gattii species complex; experiment: Antimicrobial activity against fluconazole-resistant Cryptococcus gattii serotype B isolate NIH412 at 3.2 ug/ml; method in brief: as §1
[36] = system: Cryptococcus gattii species complex; experiment: Antimicrobial activity against fluconazole-resistant Cryptococcus gattii serotype B isolate RB3 at 3.2 ug/ml
[37] = system: Cryptococcus gattii species complex; experiment: Antimicrobial activity against fluconazole-resistant Cryptococcus gattii serotype C isolate NIH34 at 3.2 ug/ml
[38] = system: Cryptococcus gattii species complex; experiment: Antimicrobial activity against fluconazole-resistant Cryptococcus gattii serotype B isolate NIH198 at 3.2 ug/ml; method in brief: as §1
[39] = system: Cryptococcus gattii species complex; experiment: Antimicrobial activity against fluconazole-resistant Cryptococcus gattii serotype B isolate NIH189 at 0.5 ug/ml; method in brief: as §1
[40] = system: Cryptococcus gattii species complex; experiment: Antimicrobial activity against fluconazole-resistant Cryptococcus gattii serotype B isolate B4506 at 0.5 ug/ml; method in brief: as §1
[41] = system: Cryptococcus gattii species complex; experiment: Antimicrobial activity against fluconazole-resistant Cryptococcus gattii serotype B isolate B3939 at 0.5 ug/ml; method in brief: as §1
[42] = system: Cryptococcus gattii species complex; experiment: Antimicrobial activity against fluconazole-resistant Cryptococcus gattii serotype B isolate NIH409 at 0.5 ug/ml; method in brief: as §1
[43] = system: Cryptococcus gattii species complex; experiment: Antimicrobial activity against fluconazole-resistant Cryptococcus gattii serotype B isolate NIH200 at 0.5 ug/ml; method in brief: as §1
[44] = system: Cryptococcus gattii species complex; experiment: Antimicrobial activity against fluconazole-resistant Cryptococcus gattii serotype C isolate NIH34 at 0.5 ug/ml
[45] = system: Cryptococcus gattii species complex; experiment: Antimicrobial activity against fluconazole-resistant Cryptococcus gattii serotype B isolate RB3 at 0.5 ug/ml
[46] = system: Cryptococcus gattii species complex; experiment: Antimicrobial activity against fluconazole-resistant Cryptococcus gattii serotype B isolate B5763 at 0.5 ug/ml; method in brief: as §1
[47] = system: Cryptococcus deuterogattii; experiment: Antimicrobial activity against fluconazole-resistant Cryptococcus gattii serotype B isolate NIH444 at 0.5 ug/ml; method in brief: as §1
[48] = system: Cryptococcus gattii species complex; experiment: Antimicrobial activity against fluconazole-resistant Cryptococcus gattii serotype C isolate H00581-1941 at 0.5 ug/ml
[49] = system: Cryptococcus gattii species complex; experiment: Antimicrobial activity against fluconazole-resistant Cryptococcus gattii serotype B isolate NIH771 at 0.5 ug/ml; method in brief: as §1
[50] = system: Cryptococcus gattii species complex; experiment: Antimicrobial activity against fluconazole-resistant Cryptococcus gattii serotype B isolate NIH754 at 0.5 ug/ml; method in brief: as §1
[51] = system: Cryptococcus gattii species complex; experiment: Antimicrobial activity against fluconazole-resistant Cryptococcus gattii serotype B isolate NIH198 at 0.5 ug/ml; method in brief: as §1
[52] = system: Cryptococcus gattii species complex; experiment: Antimicrobial activity against fluconazole-resistant Cryptococcus gattii serotype B isolate B5788 at 0.5 ug/ml; method in brief: as §1
[53] = system: Cryptococcus gattii species complex; experiment: Antimicrobial activity against fluconazole-resistant Cryptococcus gattii serotype B isolate NIH412 at 0.5 ug/ml; method in brief: as §1
[54] = system: Cryptococcus gattii species complex; experiment: Antimicrobial activity against fluconazole-resistant Cryptococcus gattii serotype C isolate H0058-1-818 at 0.5 ug/ml
[55] = system: Cryptococcus gattii species complex; experiment: Antimicrobial activity against fluconazole-resistant Cryptococcus gattii serotype C isolate NIH257 at 0.5 ug/ml
[56] = system: Cryptococcus gattii species complex; experiment: Antimicrobial activity against fluconazole-resistant Cryptococcus gattii serotype B isolate NIH535 at 0.5 ug/ml; method in brief: as §1
[57] = system: Cryptococcus gattii species complex; experiment: Antimicrobial activity against fluconazole-resistant Cryptococcus gattii serotype B isolate NIH184 at 0.5 ug/ml; method in brief: as §1

Measured: Activity

CC(/C=C/C(=O)NO)=C\[C@@H](C)C(=O)c1ccc(N(C)C)cc1
inactive: [1] | [2] | [3] | [4] | [5] | [6] | [7] | [8] | [9] | [10] | [11] | [12] | [13] | [14] | [15] | [16] | [17] | [18] | [19]

CN1C(=O)[C@]23CC4=CC=C[C@H](O)[C@H]4N2C(=O)[C@@]1(CO)SS3
inactive: [20] | [21] | [22] | [23] | [24] | [25] | [26] | [27] | [28] | [29] | [30] | [31] | [32] | [33] | [34] | [35] | [36] | [37] | [38]

CO[C@@H](/C(C)=C/C=C/C(C)=C/c1coc(C)n1)[C@@H](C)[C@@H]1C[C@H](O)[C@@]2(C)O[C@@H]2/C=C/[C@@H](C)[C@H]2C[C@H](CC(=O)O2)C[C@@H]2O[C@H]2C(=O)O1
inactive: [39] | [40] | [41] | [42] | [43] | [44] | [45] | [46] | [47] | [48] | [49] | [50] | [51] | [52] | [53] | [54] | [55] | [56] | [57]
